MC4R barr agon = MC4R agonists recruiting beta-arrestin, primary screen, cell-based, luminescence, agonist arm of biased-ligand search; U2OS MC4R beta-arrestin complementation; percent of melanotan II response, DMSO zero; hit rate 0.98% among 360,000; activation, % at 8.9 µM;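 active = activation above a per-plate cutoff, the mean activation of sample wells on that plate plus 3 SD, cut at about 8% in these data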
MC4R antag cAMP = MC4R antagonists of cAMP signaling, primary screen, cell-based, TR-FRET, antagonist arm of biased-ligand search. Melanocortin receptor 4 (Homo sapiens), P32245. MC4R-expressing cells, MTII-stimulated cAMP, LANCE TR-FRET. inhibition, % at 6.5 µM. hit rate 0.48% among 360,000;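 active = inhibition above its plate's cutoff, the mean of tested wells on that plate plus 3 SD, cut at about 29% in these data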;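 note: 0% = Melanotan II alone and 100% = Melanotan II plus saturating MCL0020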
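Material: human MC4R-expressing U2OS cells. Probe or stimulus: Melanotan II challenge. Dosing: 6.5 µM single dose. Times: 30-min compound, 1-h challenge, 1-h detection, room temperature. Technique: TR-FRET with Eu-cAMP and labeled anti-cAMP, 671 nm. Replication: singlicate.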
hiPSC survival = enhancers of single-cell hiPSC survival, primary screen, ATPlite luminescence | AID 602274, 2012 | 100% = ROCK inhibitor wells, 0% = DMSO | survival enhancement, % at 20 µM | hit rate 0.044% among 360,000; in the data active = survival enhancement above about 18%;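 note: cells exposed to compounds for 16 hours before the ATP read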
Exocytosis inh = LAMP-1 surface exposure blockers, TALL-104 cells – cell-based, flow cytometry, MLPCN library, primary screen. inhibition, % at 10 µM. AID 651702, 2012. hit rate 0.66% among 360,000. TALL-104 LAMP-1 surface exposure; cells stimulated with thapsigargin and PMA;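 active = inhibition above about 55%, limit read from the data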
TbMetRS inhib = T. brucei MetRS inhibitors, primary screen, biochemical, luminescence; methionyl-tRNA synthetase (Trypanosoma brucei brucei); purified T. brucei MetRS, ATP depletion, Kinase-Glo luminescence; inhibition, % at 11.9 µM; hit rate 0.4% among 360,000; AID 624268, 2012;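 active = inhibition above a per-plate cutoff of the control wells' mean inhibition plus 3 SD, cut at about 5.5% in these data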;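 note: 0% = DMSO wells median and 100% = median of wells with control inhibitor compound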
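Measured by: Kinase-Glo luciferase luminescence reporting remaining unconsumed ATP. Material: purified T. brucei MetRS enzyme. Doses: 11.9 µM compound single dose, 0.9% DMSO. Medium: HEPES buffer containing pyrophosphatase, BSA, spermine, DTT. Times: 15 min preincubation, 2 h reaction, all 25 °C. Reagent: methionine, ATP and bulk E. coli tRNA.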
ABCB6 inh 2 = ABCB6 transporter inhibitors, primary screen, K562-ABCB6 cells, flow cytometry, MLPCN library; hit rate 0.19% among 360,000; AID 602162, 2011; K562-ABCB6 porphyrin accumulation, 1 h; active compounds read low; fluorescence ratio to DMSO, % at 10 µM;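 active = fluorescence ratio to DMSO below 75%, the collection mean minus 3 SD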;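 note: signal is porphyrin accumulated inside mitochondria; 100% equals median channel fluorescence of DMSO control wells; lower ratio means ABCB6 inhibition with less porphyrin fluorescence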
Target sequence (Q9NP58 whole entry, looked up): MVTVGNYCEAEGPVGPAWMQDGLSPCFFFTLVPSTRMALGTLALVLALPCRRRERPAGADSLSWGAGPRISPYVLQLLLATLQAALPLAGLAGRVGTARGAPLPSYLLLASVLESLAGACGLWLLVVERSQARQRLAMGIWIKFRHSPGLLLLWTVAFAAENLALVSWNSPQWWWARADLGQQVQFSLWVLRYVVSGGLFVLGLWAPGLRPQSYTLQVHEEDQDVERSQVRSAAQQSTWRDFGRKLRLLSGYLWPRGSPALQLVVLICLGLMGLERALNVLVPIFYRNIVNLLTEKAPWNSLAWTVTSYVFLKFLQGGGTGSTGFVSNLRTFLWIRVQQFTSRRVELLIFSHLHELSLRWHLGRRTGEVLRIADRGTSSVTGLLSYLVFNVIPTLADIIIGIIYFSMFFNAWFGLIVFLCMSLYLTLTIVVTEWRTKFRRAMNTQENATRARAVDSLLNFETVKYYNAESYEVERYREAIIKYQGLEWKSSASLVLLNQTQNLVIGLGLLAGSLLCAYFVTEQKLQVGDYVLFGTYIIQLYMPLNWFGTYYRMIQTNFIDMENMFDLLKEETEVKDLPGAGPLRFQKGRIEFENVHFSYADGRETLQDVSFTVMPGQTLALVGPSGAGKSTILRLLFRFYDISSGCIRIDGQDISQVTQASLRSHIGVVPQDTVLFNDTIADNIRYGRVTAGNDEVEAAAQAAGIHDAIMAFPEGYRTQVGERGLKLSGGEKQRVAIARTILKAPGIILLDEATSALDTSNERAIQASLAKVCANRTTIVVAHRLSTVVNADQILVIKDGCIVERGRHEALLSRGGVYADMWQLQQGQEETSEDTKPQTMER
U2OS cAMP counter = nonselective cAMP signaling inhibitors, parental cells, counter-screen for MC4R biased antagonist project, cell-based, TR-FRET, U2OS, forskolin, triplicate | shares compounds with MC4R antag cAMP | LANCE TR-FRET | inhibition, % at 6.5 µM | hit rate 26% among 1,600 | AID 602193, 2012;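 active = mean inhibition over triplicates above the low-control well mean plus 3 SD, set per campaign, cut at about 13% in these data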;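 note: signal is single emission at 671 nm which falls as cellular cAMP rises; 0% = forskolin-stimulated wells and 100% = buffer without forskolin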
MC4R cAMP antag = MC4R cAMP antagonists, retest, confirmation, cell-based, TR-FRET. shares compounds with MC4R antag cAMP. MC4R-expressing cells, MTII-stimulated cAMP. inhibition, % at 6.5 µM. hit rate 27% among 1,600. AID 602195, 2012; in the data active = inhibition above about 29%;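 note: 0% = agonist stimulated wells alone and 100% = agonist stimulated wells plus saturating reference antagonist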
Numbers without * were called inactive; . = not tested or not shown; + = active, no number; ! = repeats disagree. This is a sample that favours compounds with a hit; in the whole collection about 2.6% have one here.

SMILES	MC4R barr agon	MC4R antag cAMP	hiPSC survival	Exocytosis inh	TbMetRS inhib	ABCB6 inh 2	U2OS cAMP counter	MC4R cAMP antag
CC(CCC(C)C(C)(C)C)[C@@H]1CC[C@H]2C3C[C@H](OS(O)(=S)=S)[C@H]4C[C@H](OS(O)(=S)=S)[C@@H](OS(O)(=S)=S)C[C@]4(C)[C@H]3CC[C@]12C (stereo partly specified) (tested in a mixture with another compound)	-1	25	0	8	16*	105	.	.
O=C(OCC(=O)N1CCCC1=O)c1ncc(Cl)c(Cl)c1Cl	-1	31*	0	16	0	103	4	-4
FC(F)Oc1ccccc1NC(=S)NCCc1ccccc1	0	32*	-1	1	1	100	-1	-6
Cc1ccccc1NC(=O)COC(=O)c1ccc(S(C)(=O)=O)c([N+](=O)[O-])c1	-2	47*	-2	6	-1	107	33*	51*
O=C(CSc1nc2nn(-c3ccccc3)c(=O)c-2c2n1CCCCC2)Nc1cccc(F)c1	-3	5	0	-6	1	100	.	.
CCn1c(CC(=O)Nc2ccc(F)cc2)nnc1SCC(=O)Nc1nnc(C)s1	3	30*	1	-16	-1	100	-1	0
Nc1nc(Cl)c(C=O)c(N2CCCCC2)n1	-2	37*	1	2	0	98	20*	28
O=C1C=C(c2ccc3c(c2)OCO3)C[C@@H](c2ccc(Cl)cc2)C1	-1	2	4	29	0	97	.	.
COc1ccc(Cl)cc1NC(=S)Nc1ccccc1C	0	29*	-1	26	1	102	-2	-2
O=C(Nc1cc(C(F)(F)F)cc(C(F)(F)F)c1)c1ccc(Cn2cc(C(F)(F)F)ccc2=O)cc1	8.4*	3	2	4	0	99	.	.
COc1ccc(-c2cc(C(=O)Nc3cc(OC)cc(C(=O)Nc4cccc(C(F)(F)F)c4)c3)[nH]n2)cc1	7	31*!	-3	0	0	98	6	19
COc1cccc(NC(=O)CCN2C(=O)c3cccc([N+](=O)[O-])c3C2=O)c1	-1	37*	-1	-9	-1	100	15*	34*
CCOC(=O)c1ccc(NC(=O)CSCC(=O)OCC(=O)c2ccccc2)cc1	2	36*	-4	12	1	100	8	18
Cc1noc(C)c1C(=O)Nc1ccc(-n2ccc(C(F)(F)F)n2)cc1	-1	8	1	6	0	97	.	.
COc1ccc(Nc2ccnc3ccccc23)cc1	-2	2	6	2	-1	100	.	.
Cc1ccccc1N(CC(=O)NC1CCCCC1)C(=O)CNC(=O)c1cccs1	2	30*	0	-11	0	101	-17	-33
Nc1ccc(C(=O)NN2C(=O)[C@H](Cl)C2c2ccc(Cl)cc2)cc1 (stereo partly specified)	0	37*	-4	5	0	105	22*	19
CCn1c2ccccc2c2cc(/C=N/NC(=O)c3ccc(O)cc3)ccc21	5	29*	5	12	1	97	6	9
COc1ccc(NC(=O)Nc2ccccc2SC)c(OC)c1	1	34*	-1	-3	0	100	-3	-10
COc1ccc(NC(=O)/C(Cl)=C(/Cl)S(=O)(=O)Cc2ccccc2)cn1	-3	56*	13	100*	-1	60*	34*	49*
COc1ccc(CC(=O)OCC(=O)Nc2ccc3[nH]c(=O)[nH]c3c2)cc1OC	0	1	1	-2	0	94	.	.
Cc1ccc(Cl)cc1NC(=S)N1CCC(c2ccccc2)C1 (stereo unspecified)	-1	30*	0	0	0	96	-1	-5
O=C(NC(=S)/C(=C1\CCCCCN1)[N+](=O)[O-])c1ccccc1	-1	6	-5	-13	0	95	.	.
COc1ccc(CNC(=O)C[C@H]2C(=O)N(c3ccccc3)C[C@@H]2Cc2ccccc2)cc1	1	13	-3	5	0	90	.	.
CCCCn1c(O)c2n(c1=O)Cc1ccccc1N=C2c1ccccc1	.	.	0	0	0	97	.	.
SMILES	MC4R barr agon	MC4R antag cAMP	hiPSC survival	Exocytosis inh	TbMetRS inhib	ABCB6 inh 2	U2OS cAMP counter	MC4R cAMP antag
Nc1c(C(=O)NCc2ccc3c(c2)OCO3)nnn1CC(=O)Nc1ccc(Br)cc1	15*	22	0	-10	0	99	.	.
CCN(CC)S(=O)(=O)c1ccc(Cl)c(C(=O)Oc2cccnc2)c1	2	11	-2	-3	0	101	.	.
Cc1ccsc1C(=O)OCc1nc2ccsc2c(=O)[nH]1	-1	7	0	5	0	102	.	.
CCN(CC(=O)NCc1cccs1)C(=O)c1ccc(-c2ccc(F)cc2)o1	1	7	0	-5	0	96	.	.
C/C(=N\NC(=O)C(=O)N/N=C(\C)c1cccc(O)c1)c1cccc(O)c1	-2	-5	2	2	0	98	.	.
CCCCC(=O)Nc1ccc(C(=O)N(CC)c2ccccc2C)cc1	1	30*	0	-2	0	102	2	-9
O=C(Cn1cncn1)N/N=C/c1cccc(Cl)c1	-1	-2	0	-4	0	97	.	.
Cc1cc(NCCCn2ccnc2)n2nc(C)c(-c3ccccc3)c2n1	-1	5	1	0	-1	97	.	.
CCO[C@H]1OC(C(=O)NCc2nc3ccccc3[nH]2)=C[C@@H](C2CCCCC2)[C@@H]1CCCO	-2	3	0	0	4	97	.	.
